Activity calls are given as the source filed them. No cut-off for these calls is given here.

The subject of data set [1] is Marmota monax. As to the kind of experiment: Toxicity in Woodchuck hepatitis virus infected woodchuck assessed as increase of liver alkaline phosphatase activity at 15 mg/kg, po qd for 48 weeks. The data set is classed as organism-based. On the set-up: dose 15 mg/kg, route oral. To be noted: in vivo, 8064 h. The method, boiled down: (§1)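 Woodchucks chronically infected with WHV, 5 per group, received oral drug once daily in liquid diet for 48 weeks; placebo got diet only. Serum chemistry (GGT, ALP, ALT, AST, SDH, among others) was run 2 weeks pretreatment, at week 0, every other week to week 12, then monthly to week 48. Sampling continued at 2, 4, 6, 8 and 12 weeks post-treatment.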

Data set [2] relates to Woodchuck hepatitis virus. As to the kind of experiment: Antiviral activity against Woodchuck hepatitis virus infected in woodchuck assessed as reduction of viral antigen level in serum at 15 mg/kg, po qd measured on 12th week on 48 weeks study (reference value: 4.3 +/- 1.5 log10 ng/ml). Type of data set: functional.
Data set [3] concerns Woodchuck hepatitis virus. As to the kind of experiment: Antiviral activity against Woodchuck hepatitis virus infected in woodchuck assessed as absent of lesion in portal hepatitis at 15 mg/kg, po qd measured on 12th week on 48 weeks study. The data set is classed as functional, organism-based. On the set-up: dose 15 mg/kg. The method, boiled down: (§2)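 Adult chronic WHV-carrier woodchucks (neonatally inoculated), 5 per group, given drug once daily by dose syringe in semisynthetic liquid diet, for 48 weeks; placebo got diet alone. Ultrasound-guided needle liver biopsies under ketamine/xylazine anesthesia at pretreatment, weeks 12, 36, 48 and 12 weeks post-withdrawal. Biopsies were formalin-fixed, paraffin-embedded and H&E stained. Portal and lobular hepatitis were graded 0 (absent) to 4 (most severe).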

In data set [4] the test system is Woodchuck hepatitis virus. The data set can be described thus: Antiviral activity against Woodchuck hepatitis virus infected in woodchuck assessed as absent of lesion in lobular hepatitis at 15 mg/kg, po qd measured on 36th week on 48 weeks study. The data set is classed as functional, organism-based. Also noted: dose 15 mg/kg. The method, boiled down: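 Chronic WHV-carrier adult woodchucks (inoculated at 3 days of age), 5 per group, dosed orally once daily for 48 weeks by dose syringe, drug in saline suspended in semisynthetic liquid diet; placebo is diet alone. Ultrasound-guided needle liver biopsies under ketamine/xylazine, formalin-fixed, H&E stained; portal and lobular hepatitis graded 0 (absent) to 4 (most severe).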

Data set [5] has as its system Woodchuck hepatitis virus. The data set can be described thus: Antiviral activity against Woodchuck hepatitis virus infected in woodchuck assessed as reduction of viral DNA replicative intermediate level per ug of total cell DNA at 15 mg/kg, po qd for 48 weeks (reference value: 995 +/- 736 pg). The data set is classed as functional. The method in brief: (§3)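 Chronic WHV-carrier woodchucks, 5 per group, 15 mg/kg/day oral once daily for 48 weeks in liquid diet. Needle liver biopsies were snap-frozen in liquid nitrogen and stored at −70°C. Hepatic WHV DNA replicative intermediates were quantified by Southern blot (pg/μg total cell DNA) and WHV RNA by Northern blot; group means ± SD were compared with pretreatment and placebo.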

Data set [6] relates to Marmota monax. The data set can be described thus: Toxicity in Woodchuck hepatitis virus infected woodchuck assessed as increase of liver aspartate aminotransferase activity at 15 mg/kg, po qd for 48 weeks. As to conditions: in vivo, 8064 h. The data set is classed as organism-based. On the set-up: dose 15 mg/kg, route oral. The method, boiled down: as §1
The test system of data set [7] is Woodchuck hepatitis virus. The data set can be described thus: Antiviral activity against Woodchuck hepatitis virus infected in woodchuck assessed as frequency of hepatocytes expressing viral antigen at 15 mg/kg, po qd for 48 weeks measured on 60th week. Type of data set: functional, Hepatocyte. The method, boiled down:
(§4)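 Chronic WHV-carrier woodchucks, 5 per group, given 15 mg/kg/day orally once daily for 48 weeks in liquid diet; placebo is diet alone. Liver biopsies at pretreatment, weeks 12, 36, 48 and 12 weeks after withdrawal. Cytoplasmic WHsAg staining scored 0–4: 1 ≤1%, 2 ≤2%, 3 ≤5%, 4 ≥10% of hepatocytes.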

Data set [8] concerns Woodchuck hepatitis virus. The data set can be described thus: Antiviral activity against Woodchuck hepatitis virus infected in woodchuck assessed as reduction of viral antigen positive hepatocytes at 15 mg/kg, po qd measured on 12th week on 48 weeks study (reference value: 55 +/- 32 %). The data set is classed as functional, Hepatocyte. Also noted: scale not given: the % may be the effect or the level left. The method, boiled down: (§5)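 Chronic WHV-carrier woodchucks, 5 per group, 15 mg/kg/day oral once daily for 48 weeks in liquid diet. Liver biopsies were taken at pretreatment, weeks 12, 36, 48 and week 60. Percentage of hepatocytes positive for WHcAg was given as group mean ± SD and compared with pretreatment and placebo.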

Data set [9] relates to Woodchuck hepatitis virus. The data set can be described thus: Antiviral activity against Woodchuck hepatitis virus infected in woodchuck assessed as absent of lesion in lobular hepatitis at 15 mg/kg, po qd measured on 12th week on 48 weeks study. The data set is classed as functional, organism-based. Also noted: dose 15 mg/kg. The method, boiled down:
as §2

Data set [10] relates to Woodchuck hepatitis virus. The data set can be described thus: Antiviral activity against Woodchuck hepatitis virus infected in woodchuck assessed as reduction of viral antigen positive hepatocytes at 15 mg/kg, po qd measured on 36th week on 48 weeks study (reference value: 41 +/- 25 %). Type of data set: functional, Hepatocyte. On the set-up: scale not given: the % may be the effect or the level left. The method in brief:
as §5

The test system of data set [11] is Marmota monax. As to the kind of experiment: Toxicity in Woodchuck hepatitis virus infected woodchuck assessed as increase of liver sorbitol dehydrogenase activity at 15 mg/kg, po qd measured on 4 to 24 weeks on 48 week study. Also noted: dose 15 mg/kg, route oral. Type of data set: organism-based. As to conditions: in vivo. The method in brief:
as §1

Data set [12] relates to Woodchuck hepatitis virus. As to the kind of experiment: Antiviral activity against Woodchuck hepatitis virus infected in woodchuck assessed as reduction of viral RNA level per ug of total cell DNA at 15 mg/kg, po qd measured on 12th week on 48 weeks study (reference value: 46 +/- 25 pg). Type of data set: functional. The method, boiled down: as §3
The subject of data set [13] is Woodchuck hepatitis virus. The data set can be described thus: Antiviral activity against Woodchuck hepatitis virus infected in woodchuck assessed as reduction of viral RNA level per ug of total cell DNA at 15 mg/kg, po qd measured on 36th week on 48 weeks study (reference value: 33 +/- 21 pg). The data set is classed as functional. The method in brief:
as §3

The subject of data set [14] is Woodchuck hepatitis virus. As to the kind of experiment: Antiviral activity against Woodchuck hepatitis virus infected in woodchuck assessed as reduction of viral antigen level in serum at 15 mg/kg, po qd for 48 weeks measured on 60th week (reference value: 3.3 +/- 1.6 log10 ng/ml). The data set is classed as functional.
In data set [15] the test system is Woodchuck hepatitis virus. The data set can be described thus: Antiviral activity against Woodchuck hepatitis virus infected in woodchuck assessed as reduction of viral antigen level in serum at 15 mg/kg, po qd measured on 36th week on 48 weeks study (reference value: 3.8 +/- 1.3 log10 ng/ml). The data set is classed as functional.
The test system of data set [16] is Marmota monax. As to the kind of experiment: Toxicity in Woodchuck hepatitis virus infected woodchuck assessed as change in body weight at 15 mg/kg, po qd for 48 weeks measured up to 60 weeks. To be noted: in vivo. Also noted: dose 15 mg/kg, route oral. The data set is classed as organism-based. The method, boiled down: (§6)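 Chronic WHV-carrier woodchucks, 5 per group, were dosed orally once daily in liquid diet for 48 weeks, with a placebo diet-only group. Body weights were monitored. Complete blood counts were taken 2 weeks pretreatment, at weeks 12, 36 and 48 of treatment, and 12 weeks after withdrawal. Values were compared with placebo controls.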

Data set [17] relates to Marmota monax. The data set can be described thus: Toxicity in Woodchuck hepatitis virus infected woodchuck assessed as effect on hematological parameters at 15 mg/kg, po qd for 48 weeks measured up to 60 weeks. The data set is classed as organism-based. Also noted: dose 15 mg/kg, route oral. To be noted: in vivo. The method in brief:
as §6

Data set [18] deals with Marmota monax. The data set can be described thus: Toxicity in Woodchuck hepatitis virus infected woodchuck assessed as increase of liver alanine aminotransferase activity at 15 mg/kg, po qd measured on 4 to 24 weeks on 48 week study. On the set-up: dose 15 mg/kg, route oral. The data set is classed as organism-based. To be noted: in vivo. The method in brief: as §1
The test system of data set [19] is Marmota monax. The data set can be described thus: Toxicity in Woodchuck hepatitis virus infected woodchuck assessed as increase of liver sorbitol dehydrogenase activity at 15 mg/kg, po qd measured on 28 to 48 weeks on 48 week study. On the set-up: dose 15 mg/kg, route oral. To be noted: in vivo. The data set is classed as organism-based. The method in brief:
as §1

Data set [20] deals with Woodchuck hepatitis virus. The data set can be described thus: Antiviral activity against Woodchuck hepatitis virus infected in woodchuck assessed as reduction of viral DNA replicative intermediate level per ug of total cell DNA at 15 mg/kg, po qd for 48 weeks measured on 60th week (reference value: 979 pg). Type of data set: functional. The method in brief:
as §3

The subject of data set [21] is Woodchuck hepatitis virus. The data set can be described thus: Antiviral activity against Woodchuck hepatitis virus infected in woodchuck assessed as frequency of hepatocytes expressing viral antigen at 15 mg/kg, po qd for 48 weeks. Type of data set: functional, Hepatocyte. The method, boiled down: as §4
For data set [22], the system named is Marmota monax. The data set can be described thus: Toxicity in Woodchuck hepatitis virus infected woodchuck assessed as increase of serum gamma-glutamyltransferase activity at 15 mg/kg, po qd for 48 weeks. The data set is classed as organism-based. Also noted: dose 15 mg/kg, route oral. To be noted: in vivo, 8064 h. The method, boiled down:
as §1

Take `CC(C)(C)C(=O)OCOP(=O)(COCCn1cnc2c(N)ncnc21)OCOC(=O)C(C)(C)C` [ADEFOVIR DIPIVOXIL]: the Activity result is recorded as “Toxic” in data set [1]; 4.3 log10ng/ml in [2]; 151 pg in data set [5]; “Toxic” in [6]; 1% in data set [7]; 21% in data set [8]. In addition, the Activity in [10] was 45%; in [11], “Toxic”; in data set [12], 33 pg; in data set [13] it was 34 pg; in [14], 5 log10ng/ml; in data set [15] it was 4.8 log10ng/ml. Also, the Activity entry is on record as “Non-toxic” in [16]; “Non-toxic” in data set [17]; “Toxic” in data set [18]; “Toxic” in data set [19]; 1147 pg in data set [20]; 2% in [21]. In addition, the Activity result in data set [22] is recorded as “Toxic”. Further, the outcome in data set [3], in data set [4] and in data set [9] was Active.
As for `CC(C)OC(=O)OCOP(=O)(CO[C@H](C)Cn1cnc2c(N)ncnc21)OCOC(=O)OC(C)C.O=C(O)/C=C/C(=O)O` [TENOFOVIR DISOPROXIL FUMARATE], the Activity entry is on record as “Toxic” in data set [1]; 3.4 log10ng/ml in [2]; 704 pg in [5]; “Toxic” in [6]; 2% in [7]; 30% in data set [8]. In addition, the Activity in [10] is on record as 20%; in [11] it was “Toxic”; in data set [12] it was 30 pg; in [13] it was 25 pg; in data set [14] it was 4 log10ng/ml; in data set [15] it was 2.9 log10ng/ml. The Activity entry in data set [16] is “Non-toxic”; in data set [17] it was “Non-toxic”; in data set [18], “Toxic”; in [19], “Toxic”; in data set [20] it was 1374 pg; in data set [21] it was 1%. In addition, in data set [22], the Activity entry is recorded as “Toxic”. Besides, the result in data set [3], in [4] and in data set [9] was Active.

These data come from ChEMBL document CHEMBL1687712, “Antiviral effects of lamivudine, emtricitabine, adefovir dipivoxil, and tenofovir disoproxil fumarate administered orally alone and in combination to woodchucks with chronic woodchuck hepatitis virus infection” (Antimicrob Agents Chemother, 2008).
